Calls of active or inactive are those of the source. The calls are words filed in the database; no cut-off is given here.
Legend:
LOX IMVI = assay: Cytotoxicity against human LOXIMVI cells assessed as cell growth at 10 uM after 48 hrs by SRB assay relative to control; format: functional; conditions: read-out: Activity
Summary of the method: (§1)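 NCI Developmental Therapeutics Program 60-cell-line screen at a single dose of 10 μM. Cells incubated with compound for 48 h at 37 °C before viability determination.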

KM12 = assay: Cytotoxicity against human KM12 cells assessed as cell growth at 10 uM after 48 hrs by SRB assay relative to control; format: functional; conditions: KM12, 48 h, read-out: Activity; summary of the method: as §1
HT-29 = assay: Cytotoxicity against human HT-29 cells assessed as cell growth at 10 uM after 48 hrs by SRB assay relative to control; format: functional; conditions: HT-29, 48 h, read-out: Activity; summary of the method: as §1
HCT-15 = assay: Cytotoxicity against human HCT15 cells assessed as cell growth at 10 uM after 48 hrs by SRB assay relative to control; format: functional; conditions: HCT-15, 48 h, read-out: Activity; summary of the method: as §1
NCI-H522 = assay: Cytotoxicity against human NCI-H522 cells assessed as cell growth at 10 uM after 48 hrs by SRB assay relative to control; format: functional; conditions: NCI-H522, 48 h, read-out: Activity; summary of the method: as §1
NCI-H226 = assay: Cytotoxicity against human NCI-H226 cells assessed as cell growth at 10 uM after 48 hrs by SRB assay relative to control; format: functional; conditions: NCI-H226, 48 h, read-out: Activity; summary of the method: as §1
HOP-62 = assay: Cytotoxicity against human HOP62 cells assessed as cell growth at 10 uM after 48 hrs by SRB assay relative to control; format: functional; conditions: HOP-62, 48 h, read-out: Activity; summary of the method: as §1
SR = assay: Cytotoxicity against human SR cells assessed as cell growth at 10 uM after 48 hrs by SRB assay relative to control; format: functional; conditions: read-out: Activity
Summary of the method: (§2)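 Single-dose (10 μM) screen run by the NCI Developmental Therapeutics Program on its 60 human cancer cell line panel. Viability was determined after 48 h incubation with the cells at 37 °C.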

RPMI-8226 = assay: Cytotoxicity against human RPMI8226 cells assessed as cell growth at 10 uM after 48 hrs by SRB assay relative to control; format: functional; conditions: RPMI-8226, 48 h, read-out: Activity; summary of the method: as §1
MOLT-4 = assay: Cytotoxicity against human MOLT4 cells assessed as cell growth at 10 uM after 48 hrs by SRB assay relative to control; format: functional; conditions: MOLT-4, 48 h, read-out: Activity; summary of the method: as §1
[1] = Stability in phosphate buffer assessed as formation of guanine-tetraplex structure at 0.2 to 3.9 mM at 25 degC by CD spectrophotometric analysis; format: physicochemical; conditions: 3900 µM
Summary of the method: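 GRP78 DNA duplex was annealed from complementary single strands in phosphate binding buffer (140 mM KCl, 1 mM MgCl₂, 5 mM Na₂HPO₄, pH 7.2), then titrated with ligand at 0.2–3.9 mM. CD spectra were recorded, and molar ellipticity was followed at the 260–280 nm maximum and the 248 nm minimum.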

[2] = Binding affinity to GRP78 duplex DNA (unknown origin) assessed as DNA-compound complex formation at 3.9 mM measured at 36 hrs by dynamic light scattering analysis relative to control
Summary of the method: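 DNA (1.1 μM), with or without ligand at 3.9 mM, incubated 36 h in phosphate buffer. Particle size then measured by dynamic light scattering against native DNA and ligand alone.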

[3] = Binding affinity to GRP78 duplex DNA (unknown origin) assessed as change in duplex DNA hyperchromicity at 0.9 to 3.9 mM after 36 hrs by thermal denaturation assay
Summary of the method: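 Duplex DNA (1.1 μM) annealed from complementary strands in phosphate buffer (140 mM KCl, 1 mM MgCl₂, 5 mM sodium phosphate, pH 7.2), with ligand 0.2–3.9 mM. Melting followed as % hyperchromicity at 260 nm over 5–90 °C. Tm shift measured against native duplex.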

[4] = Binding affinity to GRP78 duplex DNA (unknown origin) after 36 hrs by gel shift mobility assay
Summary of the method: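 Complementary strands (0.57 μM) annealed in 30% sucrose in TAE buffer (89 mM Tris/acetate, 2.5 mM EDTA, […]), incubated 36 h at 37 °C with ligand at 0, 5, 25, 50, 100 equiv per DNA phosphate (0, 0.2, 0.9, 1.9, 3.9 mM). Run on 24% native PAGE. DNA bands visualized by UV-shadowing at 260 nm. K_D taken from the duplex band ratio with versus without ligand.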

BT-549 = assay: Cytotoxicity against human BT549 cells assessed as cell growth at 10 uM after 48 hrs by SRB assay relative to control; format: functional; conditions: BT-549, 48 h, read-out: Activity; summary of the method: as §1
DU-145 = assay: Cytotoxicity against human DU145 cells assessed as cell growth at 10 uM after 48 hrs by SRB assay relative to control; format: functional; conditions: DU-145, 48 h, read-out: Activity; summary of the method: as §1
PC-3 = assay: Cytotoxicity against human PC3 cells assessed as cell growth at 10 uM after 48 hrs by SRB assay relative to control; format: functional; conditions: PC-3, 48 h, read-out: Activity; summary of the method: as §1
SN12C = assay: Cytotoxicity against human SN12C cells assessed as cell growth at 10 uM after 48 hrs by SRB assay relative to control; format: functional; conditions: read-out: Activity; summary of the method: as §2
A498 = assay: Cytotoxicity against human A498 cells assessed as cell growth at 10 uM after 48 hrs by SRB assay relative to control; format: functional; conditions: A498, 48 h, read-out: Activity; summary of the method: as §1
786-0 = assay: Cytotoxicity against human 786-0 cells assessed as cell growth at 10 uM after 48 hrs by SRB assay relative to control; format: functional; conditions: 786-0, 48 h, read-out: Activity; summary of the method: as §1
SK-OV-3 = assay: Cytotoxicity against human SKOV3 cells assessed as cell growth at 10 uM after 48 hrs by SRB assay relative to control; format: functional; conditions: SK-OV-3, 48 h, read-out: Activity; summary of the method: as §2
[5] = Cytotoxicity against human NCI-ADR-RES cells assessed as cell growth at 10 uM after 48 hrs by SRB assay relative to control; format: functional; conditions: read-out: Activity; summary of the method: as §1
OVCAR-8 = assay: Cytotoxicity against human OVCAR8 cells assessed as cell growth at 10 uM after 48 hrs by SRB assay relative to control; format: functional; conditions: OVCAR-8, 48 h, read-out: Activity; summary of the method: as §1
OVCAR-4 = assay: Cytotoxicity against human OVCAR4 cells assessed as cell growth at 10 uM after 48 hrs by SRB assay relative to control; format: functional; conditions: OVCAR-4, 48 h, read-out: Activity; summary of the method: as §1
UACC-257 = assay: Cytotoxicity against human UACC257 cells assessed as cell growth at 10 uM after 48 hrs by SRB assay relative to control; format: functional; conditions: UACC-257, 48 h, read-out: Activity; summary of the method: as §2
SK-MEL-28 = assay: Cytotoxicity against human SK-MEL-28 cells assessed as cell growth at 10 uM after 48 hrs by SRB assay relative to control; format: functional; conditions: SK-MEL-28, 48 h, read-out: Activity; summary of the method: as §1
SK-MEL-5 = assay: Cytotoxicity against human SK-MEL-5 cells assessed as cell growth at 10 uM after 48 hrs by SRB assay relative to control; format: functional; conditions: SK-MEL-5, 48 h, read-out: Activity; summary of the method: as §1
MDA-MB-435 = assay: Cytotoxicity against human MDA-MB-435 cells assessed as cell growth at 10 uM after 48 hrs by SRB assay relative to control; format: functional; conditions: MDA-MB-435, 48 h, read-out: Activity; summary of the method: as §1

SMILES: CCCCCCCCCCCCCCCC(=O)O[C@@H]1[C@H](OC(=O)CCCCCCCCCCCCCCC)[C@@H](C(=O)N[C@@H](CCCCN)C(=O)OC)O[C@H]1n1cnc2c(=O)[nH]c(NC(=O)C(C)C)nc21.Cl
- growth at 10 µM (LOX IMVI): 93.5%
- growth at 10 µM (KM12): 95%
- growth at 10 µM (HT-29): 98.2%
- growth at 10 µM (HCT-15): 96.6%
- growth at 10 µM (NCI-H522): 84.4%
- growth at 10 µM (NCI-H226): 102%
- growth at 10 µM (HOP-62): 104%
- growth at 10 µM (SR): 9.69%
- growth at 10 µM (RPMI-8226): 92.5%
- growth at 10 µM (MOLT-4): 93.4%
- Stability [1]: Stable
- fold change (FC) [2]: > 2
- Activity [3]: Active
- Kd [4]: 700 µM
- growth at 10 µM (BT-549): 105%
- growth at 10 µM (DU-145): 107%
- growth at 10 µM (PC-3): 103%
- growth at 10 µM (SN12C): 105%
- growth at 10 µM (A498): 98.1%
- growth at 10 µM (786-0): 98.1%
- growth at 10 µM (SK-OV-3): 99.4%
- growth at 10 µM [5]: 102%
- growth at 10 µM (OVCAR-8): 87%
- growth at 10 µM (OVCAR-4): 120%
- growth at 10 µM (UACC-257): 90.1%
- growth at 10 µM (SK-MEL-28): 113%
- growth at 10 µM (SK-MEL-5): 101%
- growth at 10 µM (MDA-MB-435): 99.7%

— ChEMBL document CHEMBL2434893, “Synthesis, DNA binding and anti-leukemic activity of an aminoacyl nucleolipid” (Bioorg Med Chem Lett, 2013)
